We go through 30 molecules from PubChem BioAssay AID651576 (The Scripps Research Institute Molecular Screening Center, 2012).

The source made the active and inactive calls.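 The calls were made as follows: active = inhibition of at least 50%, averaged over three replicate wells; inactive = inhibition below 50%.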 A value given as a limit tells only on which side of the number the result lay.

The assay has as its system HCV core protein (core106) dimerization, Hepatitis C virus. Nature of the assay: HCV core106 dimerization inhibitors, late-stage follow-up, biochemical, AlphaScreen luminescence, single dose 15 µM, powder samples (AID 651576). Particulars: AlphaScreen GST/Flag-core106 dimerization, at 15 µM, active compounds read high. An outline of the steps: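 Material: HCV core106 dimerization between GST-tagged and Flag-tagged core106 proteins / Amount: each tagged core106 protein at 150 nM / Buffer or medium: HEPES pH 7.5 with DTT and CHAPS / Incubation: protein preincubation 1 h at room temperature, 1 h per bead step / Detection: AlphaScreen luminescence / Controls: protein-only wells as 0% inhibition reference / Repeats: triplicate wells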
In general terms: Alpha assays give light when donor and acceptor beads are brought close together.
`Cc1ccc(Cc2c(C)nc3nc(SCC(=O)N4CCCCC4)nn3c2C)cc1`: the inhibition (in general, the share of the control response that was lost under treatment) was 41% (inactive).
Then `Cc1ccc(Cc2c(C)nc3nc(SCC(=O)N[C@H]4CCCN(C(=O)CSc5nc6nc(C)c(Cc7ccc(C)cc7)c(C)n6n5)C4)nn3c2C)cc1`, with 85%.
For the molecule `Cc1ccc(Cc2c(C)nc3nc(SCC(=O)NC4CCN(C(=O)CSc5nc6nc(C)c(Cc7ccc(C)cc7)c(C)n6n5)CC4)nn3c2C)cc1`, the inhibition was 80%.
On to `Cc1cccc(Cc2c(C)nc3nc(SCC(=O)N4CCCCCC4)nn3c2C)c1`, for which the inhibition was 71%.
As for `Cc1ccc(Cc2c(C)nc3nc(SCC(=O)NCC[N+]4(Cc5ccc(F)cc5)CCN(Cc5ccc(F)cc5)CC4)nn3c2C)cc1`, the inhibition was < 50% (inactive).
The same measure for `Cc1ccc(Cc2c(C)nc3nc(SCC(=O)NCCN4CCN(S(=O)(=O)c5ccccc5)CC4)nn3c2C)cc1`: 62%.
The same measure for `Cc1ccc(Cc2c(C)nc3nc(SCC(=O)NCCN4CCOCC4)nn3c2C)cc1`: 60%; for `Cc1ccc(Cc2c(C)nc3nc(SCc4ccc(Cl)cc4)nn3c2C)cc1`: 52%.
Turning to `CCCN1CCN(CCNC(=O)CSc2nc3nc(C)c(Cc4ccc(C)cc4)c(C)n3n2)CC1`, the inhibition is < 50% (inactive).
Then `Cc1ccc(Cc2c(C)nc3nc(SCC(=O)NCCN4CCCNCC4)nn3c2C)cc1`, with < 50% (inactive); and `CCN(CC)CCCNC(=O)CSc1nc2nc(C)c(Cc3ccc(C)cc3)c(C)n2n1`, with 65%; and `Cc1ccc(Cc2c(C)nc3nc(SCC(=O)N(C)C)nn3c2C)cc1`, with 51%.
Then `Cc1ccc(Cc2c(C)nc3nc(SCC(=O)NCCN4CCN(C(=O)OC(C)(C)C)CC4)nn3c2C)cc1`, with 51%; and `Cc1ccc(Cc2c(C)nc3nc(SCC(=O)N4CCSCC4)nn3c2C)cc1`, with 63%.
The same measure for `Cc1ccc(Cc2c(C)nc3nc(SCC(=O)NC4CCC(NC(=O)CSc5nc6nc(C)c(Cc7ccc(C)cc7)c(C)n6n5)CC4)nn3c2C)cc1` (stereo not given): 92%; for `Cc1ccc(Cc2c(C)nc3nc(SCC(=O)N4CCCN(C(=O)CSc5nc6nc(C)c(Cc7ccc(C)cc7)c(C)n6n5)CC4)nn3c2C)cc1`: 90%.
Regarding `Cc1ccc(Cc2c(C)nc3nc(SCC(=O)NCCC4CCOCC4)nn3c2C)cc1`, the inhibition was < 50% (inactive).
Then `Cc1ccc(Cc2c(C)nc3nc(SCC(=O)NCCN4CCN(C(=O)c5ccccc5)CC4)nn3c2C)cc1`, with < 50% (inactive); and `Cc1ccc(Cc2c(C)nc3nc(SCC(=O)N4CCNCC4)nn3c2C)cc1`, with 42% (inactive).
The same measure for `Cc1ccc(Cc2c(C)nc3nc(SCC(=O)NCCc4ccccc4)nn3c2C)cc1`: 40% (inactive); for `Cc1ccc(Cc2c(CCc3ccccc3)nc3nc(SC(Cc4ccccc4)C(=O)NCCN4CCOCC4)nn3c2C)cc1` (stereo not given): 85%; for `Cc1nc2nc(SCC(=O)NCCC3=CCCCC3)nn2c(C)c1Cc1ccc(Cl)cc1`: 30% (inactive).
Consider `Cc1ccc(Cc2c(C)nc3nc(SCC(=O)N4CCN(Cc5ccc(Br)cc5)CC4)nn3c2C)cc1`, for which the inhibition was 43% (inactive).
For the molecule `Cc1ccc(Cc2c(C)nc3nc(SCC(=O)NCC4CCN(C(=O)CSc5nc6nc(C)c(Cc7ccc(C)cc7)c(C)n6n5)CC4)nn3c2C)cc1`, the inhibition is 89%.
Then `Cc1ccc(Cc2c(C)nc3nc(SCC(=O)NCCN4CCN(S(C)(=O)=O)CC4)nn3c2C)cc1`, with < 50% (inactive); and `CCCNC(=O)CSc1nc2nc(C)c(Cc3cccc(C)c3)c(C)n2n1`, with 33% (inactive); and `Cc1ccc(Cc2c(C)nc3nc(SCC(=O)N4CCCC4)nn3c2C)cc1`, with 87%.
As for `Cc1ccc(Cc2c(C)nc3nc(SCC(=O)N4CCN(Cc5ccc(Cl)cc5)CC4)nn3c2C)cc1`, the inhibition was 44% (inactive).
On to `Cc1ccc(Cc2c(C)nc3nc(SCC(=O)N4C[C@@H]5C[C@H]4CN5C(=O)CSc4nc5nc(C)c(Cc6ccc(C)cc6)c(C)n5n4)nn3c2C)cc1`, for which the inhibition was 67%.
The same measure for `Cc1ccc(Cc2c(C)nc3nc(SCC(=O)NCCN4CCCC4)nn3c2C)cc1`: < 50% (inactive).
